Laboratory results: ChEMBL document CHEMBL1649446, “Comparative antipneumococcal activities of sulopenem and other drugs” (2009)
Converted amounts (≈) assume the structure as drawn.

How the values were obtained:
Format in all cases: functional
Streptococcus pneumoniae [1] = experiment: Antimicrobial activity against Streptococcus pneumoniae isolate 1564 by agar dilution method
Streptococcus pneumoniae [2] = experiment: Antimicrobial activity against Streptococcus pneumoniae isolate 1055 by agar dilution method
Streptococcus pneumoniae [3] = experiment: Antimicrobial activity against Streptococcus pneumoniae 4 by time-kill analysis
Summary of the method: (§1)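 Time-kill in cation-adjusted Mueller-Hinton broth with 5% lysed horse blood; inocula 5 × 105 to 5 × 10^6 CFU/ml; drugs at MIC, 2× and 4× MIC; 35°C shaking water bath; viable counts at 0, 3, 6, 12, 24 h. Bactericidal = ≥3 log10 CFU/ml (99.9%) drop from original inoculum; 90%/99%/99.9% killing scored per strain.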

Streptococcus pneumoniae [4] = experiment: Antimicrobial activity against Streptococcus pneumoniae 1 by time-kill analysis
Summary of the method: as §1, with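 “12 and” for “12,”, “if” for “=”, “reduction” for “drop”, “90% and 99%” for “90%/99%/99.9%”, “also scored.” for “scored per strain.”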

Streptococcus pneumoniae [5] = experiment: Antimicrobial activity against Streptococcus pneumoniae 7 by time-kill analysis; summary of the method: as §1
Streptococcus pneumoniae [6] = experiment: Antimicrobial activity against Streptococcus pneumoniae 9 by time-kill analysis
Summary of the method: as §1, with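 “12 and” for “12,”, “if” for “=”, “reduction” for “drop”, “90% and 99%” for “90%/99%/99.9%”, “also scored.” for “scored per strain.”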

Streptococcus pneumoniae [7] = experiment: Antimicrobial activity against Streptococcus pneumoniae 2 by time-kill analysis; summary of the method: as §1
Streptococcus pneumoniae [8] = experiment: Antimicrobial activity against Streptococcus pneumoniae 11 by time-kill analysis; summary of the method: as §1
Streptococcus pneumoniae [9] = experiment: Antimicrobial activity against Streptococcus pneumoniae 5 by time-kill analysis
Summary of the method: as §1, with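 “12 and” for “12,”, “if” for “=”, “reduction” for “drop”, “90% and 99%” for “90%/99%/99.9%”, “also scored.” for “scored per strain.”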

Streptococcus pneumoniae [10] = experiment: Antimicrobial activity against Streptococcus pneumoniae 3 by time-kill analysis; summary of the method: as §1
Streptococcus pneumoniae [11] = experiment: Antimicrobial activity against Streptococcus pneumoniae 8 by time-kill analysis; summary of the method: as §1
Streptococcus pneumoniae [12] = experiment: Antimicrobial activity against Streptococcus pneumoniae 10 by time-kill analysis; summary of the method: as §1
Streptococcus pneumoniae [13] = experiment: Antimicrobial activity against Streptococcus pneumoniae 6 by time-kill analysis; summary of the method: as §1
Streptococcus pneumoniae [14] = experiment: Antimicrobial activity against Streptococcus pneumoniae 12 by time-kill analysis; summary of the method: as §1
Streptococcus pneumoniae [15] = experiment: Antimicrobial activity against Streptococcus pneumoniae isolate 3260 by agar dilution method
Streptococcus pneumoniae [16] = experiment: Antimicrobial activity against Streptococcus pneumoniae isolate 3282 by agar dilution method
Streptococcus pneumoniae [17] = experiment: Antimicrobial activity against Streptococcus pneumoniae isolate 3481 by agar dilution method
Summary of the method: (§2)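 Agar dilution MIC on Mueller-Hinton agar with 5% sheep blood, inocula 10^4 CFU/spot; amoxicillin-clavulanate combined 1:2; S. pneumoniae ATCC 49619 quality control each run.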

Streptococcus pneumoniae [18] = experiment: Antimicrobial activity against Streptococcus pneumoniae isolate 3681 by agar dilution method; summary of the method: as §2
Streptococcus pneumoniae [19] = experiment: Antimicrobial activity against penicillin-resistant Streptococcus pneumoniae by agar dilution method; summary of the method: as §2
Streptococcus pneumoniae [20] = experiment: Antimicrobial activity against Streptococcus pneumoniae isolate 3374 by agar dilution method; summary of the method: as §2
Streptococcus pneumoniae [21] = experiment: Antimicrobial activity against Streptococcus pneumoniae isolate 37 by agar dilution method; summary of the method: as §2
Streptococcus pneumoniae [22] = experiment: Antimicrobial activity against Streptococcus pneumoniae isolate 1394 by agar dilution method
Streptococcus pneumoniae [23] = experiment: Antimicrobial activity against Streptococcus pneumoniae isolate 3587 by agar dilution method
Streptococcus pneumoniae [24] = experiment: Antimicrobial activity against penicillin-intermediate Streptococcus pneumoniae by agar dilution method
Streptococcus pneumoniae [25] = experiment: Antimicrobial activity against Streptococcus pneumoniae isolate 3346 by agar dilution method
Streptococcus pneumoniae [26] = experiment: Antimicrobial activity against Streptococcus pneumoniae isolate 2880 by agar dilution method; summary of the method: as §2
Streptococcus pneumoniae [27] = experiment: Antimicrobial activity against Streptococcus pneumoniae isolate 1146 by agar dilution method; summary of the method: as §2
Streptococcus pneumoniae [28] = experiment: Antimicrobial activity against Streptococcus pneumoniae isolate 24 by agar dilution method
Streptococcus pneumoniae [29] = experiment: Antimicrobial activity against Streptococcus pneumoniae isolate 1384 by agar dilution method; summary of the method: as §2
Streptococcus pneumoniae [30] = experiment: Antimicrobial activity against penicillin-susceptible Streptococcus pneumoniae by agar dilution method
Streptococcus pneumoniae [31] = experiment: Antimicrobial activity against Streptococcus pneumoniae isolate 1397 by agar dilution method; summary of the method: as §2
Streptococcus pneumoniae [32] = experiment: Antimicrobial activity against Streptococcus pneumoniae isolate 3275 by agar dilution method; summary of the method: as §2
Streptococcus pneumoniae [33] = experiment: Antimicrobial activity against Streptococcus pneumoniae isolate 4755 by agar dilution method; summary of the method: as §2
Streptococcus pneumoniae [34] = experiment: Antimicrobial activity against Streptococcus pneumoniae isolate 2688 by agar dilution method; summary of the method: as §2
Streptococcus pneumoniae [35] = experiment: Antimicrobial activity against Streptococcus pneumoniae isolate 2686 by agar dilution method; summary of the method: as §2
Streptococcus pneumoniae [36] = experiment: Antimicrobial activity against Streptococcus pneumoniae 19A by agar dilution method; summary of the method: as §2
Streptococcus pneumoniae [37] = experiment: Antimicrobial activity against Streptococcus pneumoniae isolate 3458 by agar dilution method
Streptococcus pneumoniae [38] = experiment: Antimicrobial activity against Streptococcus pneumoniae isolate 4747 by agar dilution method; summary of the method: as §2
Streptococcus pneumoniae [39] = experiment: Antimicrobial activity against Streptococcus pneumoniae isolate 2617 by agar dilution method; summary of the method: as §2
Streptococcus pneumoniae [40] = experiment: Antimicrobial activity against Streptococcus pneumoniae isolate 3412 by agar dilution method; summary of the method: as §2
Streptococcus pneumoniae [41] = experiment: Antimicrobial activity against Streptococcus pneumoniae isolate 3455 by agar dilution method
Streptococcus pneumoniae [42] = experiment: Antimicrobial activity against Streptococcus pneumoniae isolate 1424 by agar dilution method; summary of the method: as §2
Streptococcus pneumoniae [43] = experiment: Antimicrobial activity against Streptococcus pneumoniae isolate 33 by agar dilution method; summary of the method: as §2
Streptococcus pneumoniae [44] = experiment: Antimicrobial activity against Streptococcus pneumoniae isolate 3791 by agar dilution method; summary of the method: as §2
Streptococcus pneumoniae [45] = experiment: Antimicrobial activity against Streptococcus pneumoniae isolate 3263 by agar dilution method
Streptococcus pneumoniae [46] = experiment: Antimicrobial activity against Streptococcus pneumoniae isolate 1147 by agar dilution method; summary of the method: as §2
Streptococcus pneumoniae [47] = experiment: Antimicrobial activity against Streptococcus pneumoniae isolate 2874 by agar dilution method; summary of the method: as §2

Compound `COc1c(N2C[C@@H]3CCCN[C@@H]3C2)c(F)cc2c(=O)c(C(=O)O)cn(C3CC3)c12` [MOXIFLOXACIN] has an MIC (Streptococcus pneumoniae [1]) of 0.25 µg/mL (≈ 0.623 µM), an MIC (Streptococcus pneumoniae [2]) of 4 µg/mL (≈ 9.96 µM) and an MIC (Streptococcus pneumoniae [3]) of 2 µg/mL (≈ 4.98 µM). For the same compound, the MIC (Streptococcus pneumoniae [4]) was 4 µg/mL (≈ 9.96 µM).
With `CC[C@H]1OC(=O)[C@H](C)C(=O)[C@H](C)[C@@H](O[C@@H]2O[C@H](C)C[C@H](N(C)C)[C@H]2O)[C@](C)(OC)C[C@@H](C)C(=O)[C@H](C)[C@H]2N(CCCCn3cnc(-c4cccnc4)c3)C(=O)O[C@]12C` [TELITHROMYCIN] the MIC (Streptococcus pneumoniae [5]) was 0.06 µg/mL (≈ 0.0739 µM), the MIC (Streptococcus pneumoniae [6]) was 0.008 µg/mL (≈ 0.00985 µM) and the MIC (Streptococcus pneumoniae [7]) was 0.008 µg/mL (≈ 0.00985 µM). For the same compound, the MIC (Streptococcus pneumoniae [8]) was 0.03 µg/mL (≈ 0.0369 µM), the MIC (Streptococcus pneumoniae [9]) was 0.12 µg/mL (≈ 0.148 µM) and the MIC (Streptococcus pneumoniae [3]) was 0.008 µg/mL (≈ 0.00985 µM). The MIC (Streptococcus pneumoniae [4]) was 0.03 µg/mL (≈ 0.0369 µM), the MIC (Streptococcus pneumoniae [10]) was 0.12 µg/mL (≈ 0.148 µM) and the MIC (Streptococcus pneumoniae [11]) was 0.12 µg/mL (≈ 0.148 µM). For the same compound, the MIC (Streptococcus pneumoniae [12]) was 0.008 µg/mL (≈ 0.00985 µM), the MIC (Streptococcus pneumoniae [13]) was 0.004 µg/mL (≈ 0.00493 µM) and the MIC (Streptococcus pneumoniae [14]) was 0.016 µg/mL (≈ 0.0197 µM).
For `CC[C@H]1OC(=O)[C@H](C)[C@@H](O[C@H]2C[C@@](C)(OC)[C@@H](O)[C@H](C)O2)[C@H](C)[C@@H](O[C@@H]2O[C@H](C)C[C@H](N(C)C)[C@H]2O)[C@](C)(OC)C[C@@H](C)C(=O)[C@H](C)[C@@H](O)[C@]1(C)O` [CLARITHROMYCIN], the MIC (Streptococcus pneumoniae [15]) was > 64 µg/mL, the MIC (Streptococcus pneumoniae [16]) was > 64 µg/mL and the MIC (Streptococcus pneumoniae [17]) was > 64 µg/mL. The MIC (Streptococcus pneumoniae [18]) was 0.03 µg/mL (≈ 0.0401 µM), the MIC50 (Streptococcus pneumoniae [19]) was 0.06 µg/mL (≈ 0.0802 µM) and the MIC (Streptococcus pneumoniae [20]) was 32 µg/mL (≈ 42.8 µM). The MIC (Streptococcus pneumoniae [21]) was > 64 µg/mL, the MIC (Streptococcus pneumoniae [1]) was 32 µg/mL (≈ 42.8 µM) and the MIC (Streptococcus pneumoniae [22]) was 64 µg/mL (≈ 85.6 µM). The MIC (Streptococcus pneumoniae [2]) was 32 µg/mL (≈ 42.8 µM), the MIC (Streptococcus pneumoniae [23]) was > 64 µg/mL and the MIC50 (Streptococcus pneumoniae [24]) was 1 µg/mL (≈ 1.34 µM). For the same compound, the MIC90 (Streptococcus pneumoniae [24]) was > 64 µg/mL, the MIC (Streptococcus pneumoniae [25]) was > 64 µg/mL and the MIC (Streptococcus pneumoniae [26]) was 8 µg/mL (≈ 10.7 µM). For the same compound, the MIC (Streptococcus pneumoniae [27]) was 2 µg/mL (≈ 2.67 µM), the MIC (Streptococcus pneumoniae [28]) was > 64 µg/mL and the MIC (Streptococcus pneumoniae [29]) was 64 µg/mL (≈ 85.6 µM). For the same compound, the MIC50 (Streptococcus pneumoniae [30]) was 0.5 µg/mL (≈ 0.668 µM), the MIC90 (Streptococcus pneumoniae [30]) was > 64 µg/mL and the MIC (Streptococcus pneumoniae [31]) was 64 µg/mL (≈ 85.6 µM). For the same compound, the MIC (Streptococcus pneumoniae [32]) was > 64 µg/mL, the MIC (Streptococcus pneumoniae [33]) was > 64 µg/mL and the MIC (Streptococcus pneumoniae [34]) was 32 µg/mL (≈ 42.8 µM). The MIC (Streptococcus pneumoniae [35]) was 16 µg/mL (≈ 21.4 µM), the MIC50 (Streptococcus pneumoniae [36]) was > 64 µg/mL and the MIC90 (Streptococcus pneumoniae [36]) was > 64 µg/mL. For the same compound, the MIC (Streptococcus pneumoniae [37]) was > 64 µg/mL, the MIC (Streptococcus pneumoniae [38]) was 64 µg/mL (≈ 85.6 µM) and the MIC (Streptococcus pneumoniae [39]) was 0.03 µg/mL (≈ 0.0401 µM). For the same compound, the MIC (Streptococcus pneumoniae [40]) was 32 µg/mL (≈ 42.8 µM), the MIC (Streptococcus pneumoniae [41]) was > 64 µg/mL and the MIC (Streptococcus pneumoniae [42]) was 16 µg/mL (≈ 21.4 µM). For the same compound, the MIC (Streptococcus pneumoniae [43]) was 0.03 µg/mL (≈ 0.0401 µM), the MIC (Streptococcus pneumoniae [44]) was 32 µg/mL (≈ 42.8 µM) and the MIC (Streptococcus pneumoniae [45]) was > 64 µg/mL. The MIC (Streptococcus pneumoniae [46]) was 1 µg/mL (≈ 1.34 µM) and the MIC (Streptococcus pneumoniae [47]) was 32 µg/mL (≈ 42.8 µM).
